Kd and half-life data for eleven molecules are collected here from ChEMBL document CHEMBL1146220, “Rational optimization of the binding affinity of CD4 targeting peptidomimetics with potential anti HIV activity” (J Med Chem, 2007).

For series [1], the target named is T-cell surface glycoprotein CD4 (Homo sapiens, UniProt P01730). Kind of series: Binding affinity to CD4 by SPR assay. Summed up: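 Test ligands passed over the CD4 SPR surface at a series of concentrations, recording the concentration-dependent maximum response units (RU). Surface regenerated between runs with short pulses of 100 mM H3PO4. Only the lower concentrations (generally up to 50 µM) fitting a one-site binding model were used. KD was taken as the concentration at RUmax/2.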
On the technique in general: In SPR one partner is held on a chip, and binding of the other changes the refractive index at the surface.

Series [2] is described as follows: Half life by pronase digestion assay. Type of series: ADME. Conditions: pronase (protease digestion). Put shortly: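 Pronase digestion was run at 37 °C. Aliquots were taken at 5, 10, 15, 20 and 30 min and quenched with 1 M acetic acid. Hydrolysis products were identified as M+H+/Na+/K+ ions, and t1/2 was derived from the disappearance time course.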

In general, Kd refers to the equilibrium constant for the complex coming apart. The low end stands for a tighter complex, the high end for a looser complex. The term half-life denotes the time needed for the level to fall by half in the phase considered. A higher half-life goes with slow decline.

Numbered stars: 1 amine (or outer) side, 2 acyl side, 3 side chain; on linkers, the order of the positions; unused ones are H or OH. Square brackets hold non-standard residues; d marks the D form. Peptide text beside a SMILES is read from it. * marks the point of attachment. Acetyl(2-naphthyloxy) = O=C(COc1ccc2ccccc2c1)*; Alaninol(O-CO) = C[C@@H](COC(=O)[*:2])N[*:1]; NH(1-Adamantyl) = C1C2CC3CC1CC(N*)(C2)C3; X1 = O=C(OC[C@@H]1CCCN1[*:1])[*:2]; X2 = S=C(NC1CC1)OC[C@@H]1CCCN1*; X3 = O=C(COc1cccc2cccnc12)*; NHcHex = C1CCC(N*)CC1; NHcPent = C1CCC(N*)C1; NHtBu = CC(C)(C)N*

`CC(C)[C@H](NC(=O)[C@H](CCCCN)NC(=O)COc1ccc2ccccc2c1)C(=O)NCC(=O)N[C@H](C(=O)N1CCC[C@H]1COC(=O)NC(C)(C)C)[C@@H](C)O` ({Acetyl(2-naphthyloxy)}-KVGT[X1]-NHtBu) returned a Kd in series [1] of 6 µM. For the molecule H-NMWQKVGTPL-OH, in series [2], the half-life worked out at 6 min. Also, binding in series [1] was characterised by a dissociation constant (Kd) of 6000 µM. `CC(C)[C@H](NC(=O)[C@H](CCCCN)NC(=O)COc1ccc2ccccc2c1)C(=O)NCC(=O)N[C@H](C(=O)N1CCC[C@H]1COC(=S)NC1CC1)[C@@H](C)O` ({Acetyl(2-naphthyloxy)}-KVGT-X2) came in with a dissociation constant (Kd) in series [1] of 27 µM.

For `CC(C)[C@H](NC(=O)[C@H](CCCCN)NC(=O)COc1ccc2ccccc2c1)C(=O)NCC(=O)N[C@H](C(=O)N1CCC[C@H]1COC(=O)NC1CCCCC1)[C@@H](C)O` ({Acetyl(2-naphthyloxy)}-KVGT[X1]-NHcHex), the half-life in series [2] came out at 27.3 min. Binding in series [1] was characterised by a dissociation constant (Kd) of 35 µM. `CC(C)[C@H](NC(=O)[C@H](CCCCN)NC(=O)COc1ccc2ccccc2c1)C(=O)NCC(=O)N[C@H](C(=O)N[C@@H](C)COC(=O)NC(C)(C)C)C(C)O` (single isomer, unassigned) yielded a Kd in series [1] of 20 µM. `CCOC(=O)CNC(=O)OC[C@@H]1CCCN1C(=O)[C@@H](NC(=O)CNC(=O)[C@@H](NC(=O)[C@H](CCCCN)NC(=O)COc1ccc2ccccc2c1)C(C)C)[C@@H](C)O` ({Acetyl(2-naphthyloxy)}-KVGT[X1]G-OEt): the half-life in series [2] was determined as 23 min. Further, in series [1], the Kd was determined as 26 µM. Consider `CC(C)[C@H](NC(=O)[C@H](CCCCN)NC(=O)COc1ccc2ccccc2c1)C(=O)NCC(=O)N[C@H](C(=O)N[C@@H](C)COC(=O)NC1CCCC1)[C@@H](C)O` ({Acetyl(2-naphthyloxy)}-KVGT[Alaninol(O-CO)]-NHcPent), for which binding in series [1] was put at a Kd of 62 µM.

For `CC(C)[C@H](NC(=O)[C@H](CCCCN)NC(=O)COc1cccc2cccnc12)C(=O)NCC(=O)N[C@H](C(=O)N1CCC[C@H]1COC(=O)NC(C)(C)C)[C@@H](C)O` (X3-KVGT[X1]-NHtBu), the Kd in series [1] is 26 µM. On the same count and under the same terms, as for `CC(C)[C@H](NC(=O)[C@H](CCCCN)NC(=O)COc1cccc2cccnc12)C(=O)NCC(=O)N[C@H](C(=O)N[C@@H](C)COC(=O)NC(C)(C)C)[C@@H](C)O` (X3-KVGT[Alaninol(O-CO)]-NHtBu), the figure is 13 µM; as for `CC(C)[C@H](NC(=O)[C@H](CCCCN)NC(=O)COc1ccc2ccccc2c1)C(=O)NCC(=O)N[C@H](C(=O)N1CCC[C@H]1COC(=O)NC1CCCC1)[C@@H](C)O` ({Acetyl(2-naphthyloxy)}-KVGT[X1]-NHcPent), 16 µM; as for `CC(C)[C@H](NC(=O)[C@H](CCCCN)NC(=O)COc1ccc2ccccc2c1)C(=O)NCC(=O)N[C@H](C(=O)N[C@@H](C)COC(=O)NC12CC3CC(CC(C3)C1)C2)[C@@H](C)O` ({Acetyl(2-naphthyloxy)}-KVGT[Alaninol(O-CO)]-{NH(1-Adamantyl)}), 80 µM.
